Data from ChEMBL document CHEMBL3351311 (ACS Med Chem Lett, 2014).
≈ marks a conversion by molar mass, not a printed value. One block for each compound: values may come before it.

Columns and labels:
[1] = Ratio of drug level in brain to plasma in rat at 10 mg/kg, po after 30 mins; type: ADME, organism-based; design: dose 10 mg/kg, route oral; conditions: read-out: BPR
[2] = Drug level in rat brain at 10 mg/kg, po after 30 mins; type: ADME, organism-based; design: dose 10 mg/kg, route oral; conditions: read-out: Drug uptake
[3] = Plasma concentration in rat at 10 mg/kg, po after 30 mins; type: ADME, organism-based; design: dose 10 mg/kg, route oral
[4] = biological target: T1, cAMP and cAMP-inhibited cGMP 3',5'-cyclic phosphodiesterase 10A (Rattus norvegicus, UniProt Q9QYJ6); assay: Inhibition of rat PDE10A expressed in Sf9 cells incubated for 60 mins using [3H]-cAMP substrate by scintillation counting method
T1 sequence (Q9QYJ6 whole entry): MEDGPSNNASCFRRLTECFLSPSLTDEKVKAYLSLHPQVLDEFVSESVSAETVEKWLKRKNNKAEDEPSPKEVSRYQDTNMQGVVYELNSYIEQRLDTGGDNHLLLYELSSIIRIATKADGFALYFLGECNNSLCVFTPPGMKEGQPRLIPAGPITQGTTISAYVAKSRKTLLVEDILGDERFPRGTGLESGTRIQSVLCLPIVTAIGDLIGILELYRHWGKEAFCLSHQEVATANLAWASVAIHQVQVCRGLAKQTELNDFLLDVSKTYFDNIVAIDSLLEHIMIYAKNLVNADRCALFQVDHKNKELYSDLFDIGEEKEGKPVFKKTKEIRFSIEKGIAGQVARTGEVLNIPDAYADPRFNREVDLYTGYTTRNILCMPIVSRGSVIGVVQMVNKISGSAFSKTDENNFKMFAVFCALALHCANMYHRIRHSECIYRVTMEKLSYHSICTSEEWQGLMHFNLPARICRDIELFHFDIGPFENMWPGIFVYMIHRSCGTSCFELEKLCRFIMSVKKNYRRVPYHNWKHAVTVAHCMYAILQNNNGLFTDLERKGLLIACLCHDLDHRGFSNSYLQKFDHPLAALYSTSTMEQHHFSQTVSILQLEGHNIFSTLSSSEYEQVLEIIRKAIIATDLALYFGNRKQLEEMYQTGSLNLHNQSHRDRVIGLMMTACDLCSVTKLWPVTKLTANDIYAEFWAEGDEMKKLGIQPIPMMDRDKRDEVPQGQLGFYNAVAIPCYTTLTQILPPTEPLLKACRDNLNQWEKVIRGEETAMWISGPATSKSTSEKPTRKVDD

[5] = Selectivity index, ratio of IC50 for rat PDE10A to IC50 for human PDE2A
[6] = Ratio of drug level in brain to plasma of Sprague-Dawley rat at 10 mg/kg, sc after 4 hrs; type: ADME, organism-based; design: dose 10 mg/kg, route subcutaneous; conditions: read-out: BPR
How it was run: (§1)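 Male Sprague-Dawley rats, fed (n = 3), dosed 10 mg/kg s.c. at 1 mg/mL in 20% HP-β-CD, pH 7.0. Plasma (ng/mL) and brain (ng/g) levels were measured at 0.5, 1, 2, 4, 7 and 24 h, each with SD. The brain/plasma ratio is computed at each time point.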

[7] = Stability in human liver microsomes assessed as parent compound remaining after 15 mins; type: ADME; conditions: read-out: Stability
How it was run: (§2)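 Incubated with human or rat liver microsomes for 15 min. Result is the percent of parent compound remaining.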

Cytochrome P450 3A4 = Cytochrome P450 3A4 (Homo sapiens, UniProt P08684); assay: Inhibition of CYP3A4 in human liver microsomes; type: ADME
How it was run: (§3)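 CYP2C19 and 3A4 were tested in a human liver microsomal CYP inhibition assay, with IC50 determination.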

Rattus norvegicus [8] = assay: Increase in cGMP levels in Wistar rat striatum at 10 mg/kg, sc after 1 hr; type: functional; conditions: route subcutaneous
How it was run: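 Rats were dosed 10 mg/kg s.c., and striatal cGMP was measured 1 h later against vehicle-dosed animals. Five independent experiments were run (n = 4–5 each), reported as % of vehicle with range.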

[9] = biological target: Dual specificity calcium/calmodulin-dependent 3',5'-cyclic nucleotide phosphodiesterase 1A (Homo sapiens, UniProt P54750); assay: Inhibition of human PDE1A by scintillation counting method
How it was run: (§4)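 IC50 values were calculated from experiments each run at eight concentrations.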

Cytochrome P450 2C19 = Cytochrome P450 2C19 (Homo sapiens, UniProt P33261); assay: Inhibition of CYP2C19 in human liver microsomes; type: ADME; how it was run: as §3
Salmonella typhimurium = assay: Mutagenicity in Salmonella typhimurium at <125 ug/mL by Ames-2 test; type: toxicity, organism-based; conditions: salmonella enterica subsp. enterica serovar typhimurium
How it was run: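 In vitro colorimetric bacterial mutagenicity assay, adapted from the AMESII Mutagenicity Assay kit.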

Plasma [10] = assay: Free drug concentration in Sprague-Dawley rat brain at 10 mg/kg, sc after 1 hr; type: ADME, organism-based; design: dose 10 mg/kg, route subcutaneous; conditions: in vivo
How it was run: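 Free brain level at 1 h after a 10 mg/kg s.c. dose. Total brain concentration was corrected with the measured unbound brain fraction (Fub) and the unbound fraction to plasma proteins (Fup).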

[11] = Formulatability in water at pH 3.6; type: physicochemical; conditions: read-out: Activity
How it was run: (§5)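 Formulatability in mg/mL, tested in three vehicles: water at pH 3.6, 10% β-HP-CD at pH 3.6, and 20% HP-β-CD at pH 7.0.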

[12] = Ratio of drug level in brain to plasma of Sprague-Dawley rat at 10 mg/kg, sc after 2 hrs; type: ADME, organism-based; design: dose 10 mg/kg, route subcutaneous; conditions: read-out: BPR; how it was run: as §1
[13] = AUC (0 to infinity) in Sprague-Dawley rat at 2.5 mg/kg, iv; type: ADME, organism-based; design: time infinity, dose 2.5 mg/kg, route intravenous; conditions: plasma
How it was run: (§6)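 Rats received 2.5 mg/kg i.v. Plasma kinetic parameters (t1/2, Cl, Vdss, AUC0-inf) are reported as mean (SD).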

[14] = Unbound fraction in Sprague-Dawley rat brain at 10 mg/kg, sc; type: ADME, organism-based; design: dose 10 mg/kg, route subcutaneous
[15] = Cmax in Sprague-Dawley rat at 10 mg/kg, sc; type: ADME, organism-based; design: dose 10 mg/kg, route subcutaneous; conditions: in vivo
How it was run: (§7)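 Male Sprague-Dawley rats, fed (n = 3), given 10 mg/kg s.c. as a 1 mg/mL solution in 20% HP-β-CD, pH 7.0. Plasma kinetic parameters are reported as mean (SD).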

[16] = biological target: High affinity 3',5'-cyclic-AMP phosphodiesterase 7A (Homo sapiens, UniProt Q13946)
[17] = Stability in rat liver microsomes assessed as parent compound remaining after 15 mins; type: ADME; conditions: read-out: Stability; how it was run: as §2
[18] = Tmax in Sprague-Dawley rat at 10 mg/kg, sc; type: ADME, organism-based; design: dose 10 mg/kg, route subcutaneous; conditions: in vivo
How it was run: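 Fed male Sprague-Dawley rats (n = 3) were dosed subcutaneously at 10 mg/kg, formulated at 1 mg/mL in 20% HP-β-CD, pH 7.0. Plasma kinetics were followed and reported as mean (SD).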

[19] = biological target: Dual 3',5'-cyclic-AMP and -GMP phosphodiesterase 11A (Homo sapiens, UniProt Q9HCR9); assay: Inhibition of human PDE11A4 expressed in Sf9 cells by scintillation counting method; how it was run: as §4
[20] = biological target: cGMP-specific 3',5'-cyclic phosphodiesterase (Homo sapiens, UniProt O76074); assay: Inhibition of human PDE5A3 expressed in Sf9 cells by scintillation counting method; how it was run: as §4
Rattus norvegicus [21] = assay: Effect on cAMP levels in Wistar rat striatum at 10 mg/kg, sc after 1 hr; type: functional; conditions: route subcutaneous
Phosphodiesterase 6 = assay: Inhibition of human PDE6AB expressed in Sf9 cells by scintillation counting method; how it was run: as §4
Plasma [22] = assay: Plasma concentration in Sprague-Dawley rat at 10 mg/kg, sc after 24 hrs; type: ADME, organism-based; design: dose 10 mg/kg, route subcutaneous; conditions: in vivo, BLD = below limit of detection; how it was run: as §1
[23] = Unbound fraction in Sprague-Dawley rat plasma at 10 mg/kg, sc; type: ADME, organism-based; design: dose 10 mg/kg, route subcutaneous
Rattus norvegicus [24] = assay: In-vivo occupancy at PDE2 in sc dosed Wistar rat brain using [3H]labeled compound in presence of 2.5 mg/kg, sc PDE10 inhibitor MP10; type: functional, organism-based; design: dose 2.5 mg/kg, route subcutaneous
How it was run: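 Male Wistar rats (n = 3 per dose) were dosed s.c., co-administered with MP10 at 2.5 mg/kg s.c. Ex vivo autoradiography was done on brain slices with the tritiated compound. Occupancy is the inhibition of specific [3H] binding relative to vehicle-treated animals, and ED50 was derived against dose.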

[25] = biological target: 3',5'-cyclic-AMP phosphodiesterase 4D (Homo sapiens, UniProt Q08499); assay: Inhibition of human PDE4D by scintillation counting method; how it was run: as §4
[26] = Clearance in Sprague-Dawley rat at 2.5 mg/kg, iv; type: ADME, organism-based; design: dose 2.5 mg/kg, route intravenous; conditions: in vivo; how it was run: as §6
[27] = Ratio of drug level in brain to plasma of Sprague-Dawley rat at 10 mg/kg, sc after 7 hrs; type: ADME, organism-based; design: dose 10 mg/kg, route subcutaneous; conditions: read-out: BPR; how it was run: as §1
Brain = assay: Drug level in Sprague-Dawley rat brain at 10 mg/kg, sc after 24 hrs; type: ADME, organism-based; design: dose 10 mg/kg, route subcutaneous; conditions: in vivo, BLD = below limit of detection; how it was run: as §1
[28] = Formulatability in 20% beta-HP-CD at pH 7.0; type: physicochemical; conditions: read-out: Activity; how it was run: as §5
[29] = Formulatability in 10% beta-HP-CD at pH 3.6; type: physicochemical; conditions: read-out: Activity; how it was run: as §5
[30] = Ratio of drug level in brain to plasma of Sprague-Dawley rat at 10 mg/kg, sc after 0.5 hrs; type: ADME, organism-based; design: dose 10 mg/kg, route subcutaneous; conditions: read-out: BPR; how it was run: as §1
[31] = biological target: High affinity cGMP-specific 3',5'-cyclic phosphodiesterase 9A (Homo sapiens, UniProt O76083)
[32] = AUC (0 to infinity) in Sprague-Dawley rat at 10 mg/kg, sc; type: ADME, organism-based; design: time infinity, dose 10 mg/kg, route subcutaneous; conditions: plasma; how it was run: as §7
[33] = biological target: cGMP-inhibited 3',5'-cyclic phosphodiesterase 3B (Homo sapiens, UniProt Q13370); assay: Inhibition of human PDE3B by scintillation counting method; how it was run: as §4
[34] = Half life in Sprague-Dawley rat at 2.5 mg/kg, iv; type: ADME, organism-based; design: dose 2.5 mg/kg, route intravenous; conditions: in vivo; how it was run: as §6
[35] = Volume of distribution at steady state in Sprague-Dawley rat at 2.5 mg/kg, iv; type: ADME, organism-based; design: dose 2.5 mg/kg, route intravenous; conditions: in vivo, read-out: Vdss
How it was run: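 Rats received an intravenous injection at 2.5 mg/kg. Plasma kinetics were followed and parameters reported as mean (SD).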

[36] = Ratio of drug level in brain to plasma of Sprague-Dawley rat at 10 mg/kg, sc after 1 hr; type: ADME, organism-based; design: dose 10 mg/kg, route subcutaneous; conditions: read-out: BPR; how it was run: as §1
[37] = Half life in Sprague-Dawley rat at 10 mg/kg, sc; type: ADME, organism-based; design: dose 10 mg/kg, route subcutaneous; conditions: in vivo; how it was run: as §7

Sequence of Cytochrome P450 3A4 (P08684 whole entry): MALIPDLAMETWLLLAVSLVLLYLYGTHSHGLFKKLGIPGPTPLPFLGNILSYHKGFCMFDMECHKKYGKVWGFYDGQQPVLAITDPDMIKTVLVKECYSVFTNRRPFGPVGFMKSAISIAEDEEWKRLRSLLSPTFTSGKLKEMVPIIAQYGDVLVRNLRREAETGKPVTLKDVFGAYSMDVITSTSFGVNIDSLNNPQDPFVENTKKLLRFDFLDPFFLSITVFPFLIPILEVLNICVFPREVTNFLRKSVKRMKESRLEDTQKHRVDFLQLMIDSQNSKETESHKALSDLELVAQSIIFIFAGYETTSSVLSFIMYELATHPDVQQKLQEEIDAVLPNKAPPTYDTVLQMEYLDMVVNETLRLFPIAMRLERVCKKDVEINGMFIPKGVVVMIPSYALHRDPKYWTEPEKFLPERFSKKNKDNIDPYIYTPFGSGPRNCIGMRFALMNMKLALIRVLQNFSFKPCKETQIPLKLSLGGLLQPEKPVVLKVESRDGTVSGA
Sequence of High affinity cGMP-specific 3',5'-cyclic phosphodiesterase 9A (O76083 whole entry): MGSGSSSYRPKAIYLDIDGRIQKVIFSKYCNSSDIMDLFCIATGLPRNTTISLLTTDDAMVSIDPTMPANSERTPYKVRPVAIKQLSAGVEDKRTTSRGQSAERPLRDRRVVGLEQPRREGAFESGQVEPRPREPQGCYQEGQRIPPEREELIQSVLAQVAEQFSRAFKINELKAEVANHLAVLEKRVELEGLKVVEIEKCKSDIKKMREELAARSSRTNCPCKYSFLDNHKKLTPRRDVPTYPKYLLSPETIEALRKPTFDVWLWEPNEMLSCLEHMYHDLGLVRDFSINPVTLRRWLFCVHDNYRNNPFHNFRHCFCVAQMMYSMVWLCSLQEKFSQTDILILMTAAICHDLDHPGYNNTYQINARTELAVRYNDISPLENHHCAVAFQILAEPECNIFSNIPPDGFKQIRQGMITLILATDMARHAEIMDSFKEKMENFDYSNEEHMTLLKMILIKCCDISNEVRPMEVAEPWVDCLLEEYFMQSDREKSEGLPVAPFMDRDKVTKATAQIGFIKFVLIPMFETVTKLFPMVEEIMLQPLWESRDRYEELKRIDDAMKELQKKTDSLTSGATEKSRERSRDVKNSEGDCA
Sequence of cGMP-inhibited 3',5'-cyclic phosphodiesterase 3B (Q13370 whole entry): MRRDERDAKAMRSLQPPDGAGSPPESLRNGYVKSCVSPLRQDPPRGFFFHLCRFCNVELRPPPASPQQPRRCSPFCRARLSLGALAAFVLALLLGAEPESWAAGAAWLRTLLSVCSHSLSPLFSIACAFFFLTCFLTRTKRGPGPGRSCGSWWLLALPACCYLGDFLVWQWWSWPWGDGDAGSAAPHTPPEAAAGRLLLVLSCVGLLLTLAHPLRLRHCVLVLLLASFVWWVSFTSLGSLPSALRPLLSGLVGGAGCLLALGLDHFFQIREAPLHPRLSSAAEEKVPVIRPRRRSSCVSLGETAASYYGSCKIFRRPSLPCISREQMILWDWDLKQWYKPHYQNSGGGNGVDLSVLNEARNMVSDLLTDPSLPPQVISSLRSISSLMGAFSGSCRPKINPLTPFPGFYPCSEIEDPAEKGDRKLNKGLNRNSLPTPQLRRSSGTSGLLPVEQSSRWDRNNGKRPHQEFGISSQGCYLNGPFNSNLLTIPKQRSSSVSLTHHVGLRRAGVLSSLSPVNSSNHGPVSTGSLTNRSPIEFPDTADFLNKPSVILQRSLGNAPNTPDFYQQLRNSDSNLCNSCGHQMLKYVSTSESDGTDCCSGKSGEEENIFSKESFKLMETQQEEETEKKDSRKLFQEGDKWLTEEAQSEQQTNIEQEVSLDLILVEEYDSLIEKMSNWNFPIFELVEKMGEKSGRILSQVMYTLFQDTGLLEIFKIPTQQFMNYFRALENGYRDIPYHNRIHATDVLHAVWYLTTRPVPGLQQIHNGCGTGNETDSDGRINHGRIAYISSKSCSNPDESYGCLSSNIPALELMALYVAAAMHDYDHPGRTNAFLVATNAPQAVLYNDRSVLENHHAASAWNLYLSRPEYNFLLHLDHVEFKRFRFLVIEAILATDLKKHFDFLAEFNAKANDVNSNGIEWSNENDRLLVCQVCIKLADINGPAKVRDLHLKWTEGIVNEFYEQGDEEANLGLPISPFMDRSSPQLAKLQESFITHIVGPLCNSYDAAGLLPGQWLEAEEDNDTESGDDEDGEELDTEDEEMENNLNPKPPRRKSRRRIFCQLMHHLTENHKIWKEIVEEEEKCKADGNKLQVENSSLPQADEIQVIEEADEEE
Sequence of High affinity 3',5'-cyclic-AMP phosphodiesterase 7A (Q13946 whole entry): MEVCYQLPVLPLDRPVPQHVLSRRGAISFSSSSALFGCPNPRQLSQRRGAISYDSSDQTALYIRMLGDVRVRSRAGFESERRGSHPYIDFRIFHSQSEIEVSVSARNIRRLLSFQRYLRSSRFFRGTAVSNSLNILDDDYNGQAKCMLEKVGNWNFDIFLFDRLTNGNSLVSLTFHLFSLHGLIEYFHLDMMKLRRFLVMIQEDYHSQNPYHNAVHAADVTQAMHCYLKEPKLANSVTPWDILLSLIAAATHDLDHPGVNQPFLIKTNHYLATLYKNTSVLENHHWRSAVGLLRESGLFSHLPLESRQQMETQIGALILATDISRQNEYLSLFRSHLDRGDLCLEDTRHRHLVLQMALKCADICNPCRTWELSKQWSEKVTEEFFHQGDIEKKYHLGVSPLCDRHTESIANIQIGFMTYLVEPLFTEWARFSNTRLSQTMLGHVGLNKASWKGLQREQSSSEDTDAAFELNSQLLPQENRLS
Sequence of Cytochrome P450 2C19 (P33261 whole entry): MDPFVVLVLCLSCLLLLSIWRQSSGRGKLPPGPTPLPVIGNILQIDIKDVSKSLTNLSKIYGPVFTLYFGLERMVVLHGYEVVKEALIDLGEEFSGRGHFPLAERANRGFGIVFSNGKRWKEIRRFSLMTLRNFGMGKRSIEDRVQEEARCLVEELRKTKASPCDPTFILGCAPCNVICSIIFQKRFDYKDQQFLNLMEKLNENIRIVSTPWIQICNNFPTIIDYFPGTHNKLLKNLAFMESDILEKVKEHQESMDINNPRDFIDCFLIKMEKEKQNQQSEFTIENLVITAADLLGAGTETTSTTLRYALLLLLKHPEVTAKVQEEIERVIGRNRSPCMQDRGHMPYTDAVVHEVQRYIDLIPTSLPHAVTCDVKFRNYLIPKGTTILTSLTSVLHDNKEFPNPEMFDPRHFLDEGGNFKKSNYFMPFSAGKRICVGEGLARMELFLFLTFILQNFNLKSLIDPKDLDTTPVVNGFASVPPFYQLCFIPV
Sequence of Dual specificity calcium/calmodulin-dependent 3',5'-cyclic nucleotide phosphodiesterase 1A (P54750 whole entry): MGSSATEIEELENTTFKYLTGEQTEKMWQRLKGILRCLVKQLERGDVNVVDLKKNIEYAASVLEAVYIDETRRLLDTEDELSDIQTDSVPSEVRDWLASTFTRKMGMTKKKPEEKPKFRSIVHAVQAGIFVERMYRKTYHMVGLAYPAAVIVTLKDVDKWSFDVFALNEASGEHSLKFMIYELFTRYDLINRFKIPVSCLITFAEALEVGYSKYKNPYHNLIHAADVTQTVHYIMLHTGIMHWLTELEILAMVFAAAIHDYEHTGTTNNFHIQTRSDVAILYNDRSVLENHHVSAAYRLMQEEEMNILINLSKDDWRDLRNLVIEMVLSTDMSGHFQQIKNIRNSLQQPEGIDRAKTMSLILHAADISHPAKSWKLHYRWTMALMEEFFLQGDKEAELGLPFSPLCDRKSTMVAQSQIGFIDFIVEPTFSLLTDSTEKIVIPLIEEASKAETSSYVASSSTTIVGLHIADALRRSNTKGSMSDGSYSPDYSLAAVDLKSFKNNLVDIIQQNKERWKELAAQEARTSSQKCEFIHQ
Sequence of 3',5'-cyclic-AMP phosphodiesterase 4D (Q08499 whole entry): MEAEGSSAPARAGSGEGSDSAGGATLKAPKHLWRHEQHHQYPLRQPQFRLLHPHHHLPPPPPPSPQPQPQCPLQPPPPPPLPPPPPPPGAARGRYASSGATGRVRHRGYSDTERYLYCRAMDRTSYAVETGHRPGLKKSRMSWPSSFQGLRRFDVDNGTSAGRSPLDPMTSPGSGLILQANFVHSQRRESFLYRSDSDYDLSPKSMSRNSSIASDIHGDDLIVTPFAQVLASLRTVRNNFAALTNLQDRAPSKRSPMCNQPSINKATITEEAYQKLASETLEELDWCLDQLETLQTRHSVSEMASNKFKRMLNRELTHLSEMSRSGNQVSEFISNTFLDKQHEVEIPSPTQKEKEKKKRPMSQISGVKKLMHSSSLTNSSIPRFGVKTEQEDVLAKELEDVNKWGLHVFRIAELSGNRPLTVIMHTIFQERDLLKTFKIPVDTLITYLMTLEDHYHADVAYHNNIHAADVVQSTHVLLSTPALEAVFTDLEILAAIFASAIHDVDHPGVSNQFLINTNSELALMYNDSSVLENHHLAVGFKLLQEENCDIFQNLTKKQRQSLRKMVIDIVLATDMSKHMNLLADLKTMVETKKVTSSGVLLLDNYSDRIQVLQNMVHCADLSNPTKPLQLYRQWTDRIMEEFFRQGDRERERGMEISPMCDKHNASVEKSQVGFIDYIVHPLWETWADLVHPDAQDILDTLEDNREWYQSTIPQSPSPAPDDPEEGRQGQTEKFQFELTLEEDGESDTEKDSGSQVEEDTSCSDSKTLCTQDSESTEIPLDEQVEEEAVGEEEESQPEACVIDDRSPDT

- IC50 [4]: 0.106 µM
SMILES: COc1ccc(Cl)c(-c2nnc3c(C)nc4ccc(CN5CCOCC5)cc4n23)c1

- Ratio IC50 [5]: 13
SMILES: Cc1nc2ccc(CN3CCOCC3)cc2n2c(-c3ccccc3Cl)nnc12

- Kp at 4 h [6]: 1.1
- remaining at 0.25 h [7]: 0%
- IC50 (Cytochrome P450 3A4): > 10 µM
- IC50 [9]: > 10 µM
- IC50 (Cytochrome P450 2C19): > 10 µM
- Drug uptake(free) (Plasma [10]): 67 nM
- solubility [11]: 4 mg/mL (≈ 9.25 mM)
- Kp at 2 h [12]: 1.1
- AUC(0-inf) [13]: 0.305 µg·h/mL
- fraction unbound [14]: 0.14
- Cmax [15]: 0.658 µg/mL
- IC50 [16]: > 10 µM
- remaining at 0.25 h [17]: 0%
- Tmax [18]: 40.2 min
- IC50 [19]: 2.14 µM
- IC50 [20]: > 10 µM
- IC50 (Phosphodiesterase 6): > 10 µM
- Cp (Plasma [22]): BLD
- fraction unbound [23]: 0.31
- EC50 (Rattus norvegicus [24]): 0.021 µM
- IC50 [25]: > 10 µM
- clearance [26]: 7.8 L/h/kg
- Kp at 7 h [27]: 0.93
- Drug uptake (Brain): BLD
- solubility [28]: 16 mg/mL (≈ 37 mM)
- solubility [29]: 15 mg/mL (≈ 34.7 mM)
- Kp at 0.5 h [30]: 1.4
- IC50 [31]: > 10 µM
- AUC(0-inf) [32]: 1.67 µg·h/mL
- IC50 [33]: > 10 µM
- half-life [34]: 18.6 min
- Vd [35]: 2.7 L/kg
- Kp at 1 h [36]: 1.1
- half-life [37]: 60 min
SMILES: CCCCOc1cncc(-c2nnc3c(C)nc4ccc(CN5CCOCC5)cc4n23)c1
- Activity (Rattus norvegicus [8]): 251%
- Activity (Salmonella typhimurium): Non-toxic
- Activity (Rattus norvegicus [21]): 109%
- ED50 (Rattus norvegicus [24]; sc, route subcutaneous): 4.3 mg/kg

Continued, compound first:

SMILES: COc1ccc(Cc2nn3c([C@@H](CCCc4ccccc4)[C@@H](C)O)nc(C)c3c(=O)[nH]2)cc1OC
- Kp at 0.5 h [1]: 0.05
- concentration at 0.5 h [2]: 3.6 ng/g
- concentration at 0.5 h [3]: 0.0729 µg/mL

SMILES: Cc1nc2ccc(CN3CCOCC3)cc2n2c(-c3cncc(OC(C)C)c3)nnc12
- IC50 [4]: > 10 µM
